Converted amounts (≈) assume the structure as drawn.
Legend:
Type in all cases: functional
Staphylococcus aureus [1] = experiment: Antibacterial activity against tetracycline-resistant Staphylococcus aureus isolate SA161 expressing TetM gene
In short: (§1)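 Broth microdilution MIC following CLSI methods in cation-adjusted Mueller Hinton broth, prepared fresh and held at 4 °C before testing. Defibrinated horse blood added to the medium where appropriate. Runs accepted when quality control ranges for comparator antibiotics and ATCC QC strains were met.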

Klebsiella pneumoniae = experiment: Antibacterial activity against Klebsiella pneumoniae ATCC 13883
In short: (§2)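 MIC by broth microdilution in liquid medium per CLSI, in cation-adjusted Mueller Hinton broth made fresh and held at 4 °C before testing. Horse blood (defibrinated) added to the medium where appropriate. Runs were accepted only when the comparator antibiotics and ATCC QC strains fell within their recommended ranges.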

Escherichia coli [2] = experiment: Antibacterial activity against Escherichia coli isolate EC155 expressing tetA gene; in short: as §2
Escherichia coli [3] = experiment: Antibacterial activity against Escherichia coli ATCC 25922 isolate 107; in short: as §2
Streptococcus pneumoniae [4] = experiment: Antibacterial activity against Streptococcus pneumoniae ATCC 49619 isolate 106; in short: as §2
Staphylococcus aureus [5] = experiment: Antibacterial activity against tetracycline-susceptible Staphylococcus aureus ATCC 13709 Smith isolate SA100; in short: as §1
Staphylococcus aureus [6] = experiment: Antibacterial activity against tetracycline-resistant Staphylococcus aureus isolate SA158 expressing TetK gene
Streptococcus pneumoniae [7] = experiment: Antibacterial activity against tetracycline-resistant Streptococcus pneumoniae isolate 160 expressing tetM gene

Row | Structure (SMILES) | MIC (Staphylococcus aureus [1]) | MIC (Klebsiella pneumoniae) | MIC (Escherichia coli [2]) | MIC (Escherichia coli [3]) | MIC (Streptococcus pneumoniae [4]) | MIC (Staphylococcus aureus [5]) | MIC (Staphylococcus aureus [6]) | MIC (Streptococcus pneumoniae [7])
1 | CN(C)[C@@H]1C(O)=C(C(N)=O)C(=O)[C@@]2(O)C(O)=C3C(=O)c4c(O)c(NC(=O)c5cccnc5)cc(F)c4C[C@H]3C[C@@H]12 | 4 µg/mL (≈ 7.24 µM) | > 32 µg/mL | > 32 µg/mL | > 32 µg/mL | 1 µg/mL (≈ 1.81 µM) | 2 µg/mL (≈ 3.62 µM) | 16 µg/mL (≈ 29 µM) | 2 µg/mL (≈ 3.62 µM)
2 | CN(C)[C@@H]1C(O)=C(C(N)=O)C(=O)[C@@]2(O)C(O)=C3C(=O)c4c(O)c(NC(=O)c5cccs5)cc(F)c4C[C@H]3C[C@@H]12 | 0.25 µg/mL (≈ 0.448 µM) | > 32 µg/mL | > 32 µg/mL | > 32 µg/mL | 16 µg/mL (≈ 28.7 µM) | 0.13 µg/mL (≈ 0.233 µM) | 0.5 µg/mL (≈ 0.897 µM) | 16 µg/mL (≈ 28.7 µM)
3 | CN(C)[C@@H]1C(O)=C(C(N)=O)C(=O)[C@@]2(O)C(O)=C3C(=O)c4c(O)c(NC(=O)CN5CCCC5)cc(F)c4C[C@H]3C[C@@H]12 [ERAVACYCLINE] | 0.016 µg/mL (≈ 0.0286 µM) | 0.125 µg/mL (≈ 0.224 µM) | 1 µg/mL (≈ 1.79 µM) | 0.016 µg/mL (≈ 0.0286 µM) | 0.016 µg/mL (≈ 0.0286 µM) | 0.016 µg/mL (≈ 0.0286 µM) | 0.016 µg/mL (≈ 0.0286 µM) | 0.016 µg/mL (≈ 0.0286 µM)
4 | CN(C)[C@@H]1C(O)=C(C(N)=O)C(=O)[C@@]2(O)C(O)=C3C(=O)c4c(O)c(NCC(C)(C)C)cc(F)c4C[C@H]3C[C@@H]12 | 2 µg/mL (≈ 3.86 µM) | > 32 µg/mL | > 32 µg/mL | > 32 µg/mL | 4 µg/mL (≈ 7.73 µM) | 0.25 µg/mL (≈ 0.483 µM) | 0.25 µg/mL (≈ 0.483 µM) | 16 µg/mL (≈ 30.9 µM)
5 | CN(C)[C@@H]1C(O)=C(C(N)=O)C(=O)[C@@]2(O)C(O)=C3C(=O)c4c(O)c(NC(=O)c5ccn(C)n5)cc(F)c4C[C@H]3C[C@@H]12 | 0.5 µg/mL (≈ 0.9 µM) | > 32 µg/mL | > 32 µg/mL | > 32 µg/mL | 1 µg/mL (≈ 1.8 µM) | 0.5 µg/mL (≈ 0.9 µM) | 1 µg/mL (≈ 1.8 µM) | 2 µg/mL (≈ 3.6 µM)
6 | CN(C)[C@@H]1C(O)=C(C(N)=O)C(=O)[C@@]2(O)C(O)=C3C(=O)c4c(O)c(NC(=O)[C@H]5CCCCN5)cc(F)c4C[C@H]3C[C@@H]12 | 2 µg/mL (≈ 3.58 µM) | 16 µg/mL (≈ 28.6 µM) | > 32 µg/mL | 4 µg/mL (≈ 7.16 µM) | 0.5 µg/mL (≈ 0.895 µM) | 2 µg/mL (≈ 3.58 µM) | 2 µg/mL (≈ 3.58 µM) | 0.5 µg/mL (≈ 0.895 µM)
7 | CN(C)[C@@H]1C(O)=C(C(N)=O)C(=O)[C@@]2(O)C(O)=C3C(=O)c4c(O)c(CNCC(C)(C)C)cc(F)c4C[C@H]3C[C@@H]12 | 4 µg/mL (≈ 7.52 µM) | 8 µg/mL (≈ 15 µM) | 16 µg/mL (≈ 30.1 µM) | 4 µg/mL (≈ 7.52 µM) | 0.25 µg/mL (≈ 0.47 µM) | 2 µg/mL (≈ 3.76 µM) | 2 µg/mL (≈ 3.76 µM) | 0.25 µg/mL (≈ 0.47 µM)
8 | CN(C)[C@@H]1C(O)=C(C(N)=O)C(=O)[C@@]2(O)C(O)=C3C(=O)c4c(O)c(NC(=O)[C@@H]5CCCCN5)cc(F)c4C[C@H]3C[C@@H]12 | 1 µg/mL (≈ 1.79 µM) | 2 µg/mL (≈ 3.58 µM) | 8 µg/mL (≈ 14.3 µM) | 0.5 µg/mL (≈ 0.895 µM) | 0.031 µg/mL (≈ 0.0555 µM) | 0.5 µg/mL (≈ 0.895 µM) | 0.25 µg/mL (≈ 0.448 µM) | 0.063 µg/mL (≈ 0.113 µM)
9 | CN(C)[C@@H]1C(O)=C(C(N)=O)C(=O)[C@@]2(O)C(O)=C3C(=O)c4c(O)c(NS(=O)(=O)c5ccccc5)cc(F)c4C[C@H]3C[C@@H]12 | 1 µg/mL (≈ 1.7 µM) | > 32 µg/mL | > 32 µg/mL | 32 µg/mL (≈ 54.5 µM) | 0.25 µg/mL (≈ 0.425 µM) | 0.5 µg/mL (≈ 0.851 µM) | 0.5 µg/mL (≈ 0.851 µM) | 0.25 µg/mL (≈ 0.425 µM)
10 | Cc1cc(C(=O)Nc2cc(F)c3c(c2O)C(=O)C2=C(O)[C@]4(O)C(=O)C(C(N)=O)=C(O)[C@@H](N(C)C)[C@@H]4C[C@@H]2C3)no1 | 0.5 µg/mL (≈ 0.898 µM) | > 32 µg/mL | > 32 µg/mL | > 32 µg/mL | 2 µg/mL (≈ 3.59 µM) | 0.25 µg/mL (≈ 0.449 µM) | 0.5 µg/mL (≈ 0.898 µM) | 2 µg/mL (≈ 3.59 µM)
11 | CN(C)c1ccccc1C(=O)Nc1cc(F)c2c(c1O)C(=O)C1=C(O)[C@]3(O)C(=O)C(C(N)=O)=C(O)[C@@H](N(C)C)[C@@H]3C[C@@H]1C2 | 0.13 µg/mL (≈ 0.219 µM) | > 32 µg/mL | > 32 µg/mL | > 32 µg/mL | 32 µg/mL (≈ 53.8 µM) | 0.13 µg/mL (≈ 0.219 µM) | 0.063 µg/mL (≈ 0.106 µM) | > 32 µg/mL
12 | CN(C)[C@@H]1C(O)=C(C(N)=O)C(=O)[C@@]2(O)C(O)=C3C(=O)c4c(O)c(NC(=O)CNC(C)(C)C)cc(F)c4C[C@H]3C[C@@H]12 | 0.25 µg/mL (≈ 0.446 µM) | 1 µg/mL (≈ 1.78 µM) | 2 µg/mL (≈ 3.57 µM) | 0.25 µg/mL (≈ 0.446 µM) | 0.016 µg/mL (≈ 0.0285 µM) | 0.25 µg/mL (≈ 0.446 µM) | 0.063 µg/mL (≈ 0.112 µM) | 0.016 µg/mL (≈ 0.0285 µM)
13 | CCCNc1cc(F)c2c(c1O)C(=O)C1=C(O)[C@]3(O)C(=O)C(C(N)=O)=C(O)[C@@H](N(C)C)[C@@H]3C[C@@H]1C2 | 0.5 µg/mL (≈ 1.02 µM) | > 32 µg/mL | > 32 µg/mL | 32 µg/mL (≈ 65.4 µM) | 1 µg/mL (≈ 2.04 µM) | 0.5 µg/mL (≈ 1.02 µM) | 0.5 µg/mL (≈ 1.02 µM) | 4 µg/mL (≈ 8.17 µM)

Source: ChEMBL document CHEMBL2057101, “Fluorocyclines. 2. Optimization of the C-9 side-chain for antibacterial activity and oral efficacy” (J Med Chem, 2012)
